Calls of active or inactive are those of the source. No cut-off for these calls is given here.
What was measured:
Human betaherpesvirus 5 [1] = assay: Antiviral activity against human cytomegalovirus AD169 infected in human HFF assessed as inhibition of plaque formation by plaque reduction assay; type: functional, organism-based; settings: Human betaherpesvirus 5, AD169
Summary of the method: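 Plaque reduction against AD169 in HFF. EC50 is the concentration giving 50% inhibition of plaque formation, reported as mean ± SD of at least three independent experiments run in duplicate.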

[2] = Selectivity index, ratio of CC50 for human HFF to EC50 for human cytomegalovirus AD169
Summary of the method: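 Selectivity index is CC50 from the HFF MTT assay divided by EC50 from the AD169 plaque reduction assay in HFF.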

[3] = Inhibition of human cytomegalovirus DNA polymerase catalytic subunit UL54 assessed as incorporation of [3H]dTTP; set-up: species or system Human betaherpesvirus 5
Summary of the method: (§1)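 Filter-based assay with purified baculovirus-expressed UL54 catalytic subunit, alone or with UL44 accessory subunit. Incorporation of [3H]dTTP into poly(dA)-oligo(dT)12-18 template-primer was measured across serial compound dilutions, with FOS as control. Means ± standard deviations from four independent experiments.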

[4] = Inhibition of human cytomegalovirus DNA polymerase catalytic subunit UL54/UL44 assessed as incorporation of [3H]dTTP; set-up: species or system Human betaherpesvirus 5; summary of the method: as §1
Human betaherpesvirus 5 [5] = assay: Antiviral activity against human cytomegalovirus AD169 infected in human HFF assessed as virus yield reduction; type: functional, organism-based; settings: Human betaherpesvirus 5, AD169
Human betaherpesvirus 5 [6] = assay: Antiviral activity against 1 MOI human cytomegalovirus AD169 infected in human HFF assessed as virus yield reduction by yield reduction assay; type: functional, organism-based; settings: Human betaherpesvirus 5, AD169
Human betaherpesvirus 5 [7] = assay: Antiviral activity against 0.1 MOI human cytomegalovirus AD169 infected in human HFF assessed as inhibition of immediate early phase UL122 mRNA expression after 16 hrs by RT-PCR analysis; type: functional, organism-based
Summary of the method: (§2)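 HFF seeded at 6×10^5 per well, infected with AD169 at MOI 0.1 PFU/cell, then given 50 µM drug or 0.2% DMSO. ActD 5 µg/ml, CHX 75 µg/ml and FOS 750 µM served as IE, E and L transcription controls. Total RNA was taken at 16 and 48 h p.i.; 1 µg was reverse-transcribed with random hexamers and MuLV RT. PCR used UL122/UL123 (IE), UL54/UL84 (E) and UL55/UL75 (L) primers with a β-actin control, and products were read on ethidium bromide agarose gels.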

Human betaherpesvirus 5 [8] = assay: Antiviral activity against 0.1 MOI human cytomegalovirus AD169 infected in human HFF assessed as inhibition of immediate early phase UL123 mRNA expression after 16 hrs by RT-PCR analysis; type: functional, organism-based; summary of the method: as §2
Human betaherpesvirus 5 [9] = assay: Antiviral activity against 0.1 MOI human cytomegalovirus AD169 infected in human HFF assessed as inhibition of immediate early phase P72 protein expression after 24 hrs by Western blot analysis; type: functional, organism-based
Summary of the method: (§3)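 HFF infected with HCMV AD169 at MOI 0.1 PFU/cell, treated with 50 µM compound or 0.2% DMSO. ActD 5 µg/ml, CHX 75 µg/ml and FOS 750 µM served as controls. Harvests at 24, 48 and 72 h p.i. were lysed in NP-40 buffer, then SDS-PAGE and PVDF blotting. Probes were anti-IE1/IE2 (p72/p86) MAb or anti-UL55, then HRP secondary and ECL. β-actin reprobe was the internal control.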

Human betaherpesvirus 5 [10] = assay: Antiviral activity against 0.1 MOI human cytomegalovirus AD169 infected in human HFF assessed as inhibition of immediate early phase P86 protein expression after 24 hrs by Western blot analysis; type: functional, organism-based; summary of the method: as §3
Human betaherpesvirus 5 [11] = assay: Antiviral activity against 0.1 MOI human cytomegalovirus AD169 infected in human HFF assessed as inhibition of late phase UL55 protein expression after 72 hrs of infection by Western blot analysis; type: functional, organism-based; summary of the method: as §3
Human betaherpesvirus 5 [12] = assay: Antiviral activity against 0.1 MOI human cytomegalovirus AD169 infected in human U373-MG cells expressing UL54-EGFP reporter assessed as inhibition of EGFP expression after 48 hrs of infection by confocal fluorescence microscopy; type: functional, organism-based; settings: U-373MG ATCC
Summary of the method: (§4)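 Stable U373-MG reporter cells were seeded on coverslips at 3×10^5 per well and infected with AD169 at MOI 0.1 or 0.5. They were then treated with 50 µM drug, 5 µM fomivirsen (also given 1 h before and during infection) or 0.2% DMSO. At 48 h p.i. cells were fixed in 4% paraformaldehyde for 15 min, and EGFP-positive cells were counted by confocal microscopy at 20×.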

Human betaherpesvirus 5 [13] = assay: Antiviral activity against 0.1 MOI human cytomegalovirus AD169 infected in human U373-MG cells expressing UL112/113-EGFP reporter assessed as inhibition of EGFP expression after 48 hrs of infection by confocal fluorescence microscopy; type: functional, organism-based; settings: U-373MG ATCC; summary of the method: as §4
Human betaherpesvirus 5 [14] = assay: Antiviral activity against 0.5 MOI human cytomegalovirus AD169 infected in human U373-MG cells expressing UL54-EGFP reporter assessed as inhibition of EGFP expression after 48 hrs of infection by confocal fluorescence microscopy; type: functional, organism-based; settings: U-373MG ATCC; summary of the method: as §4
Human betaherpesvirus 5 [15] = assay: Antiviral activity against 0.5 MOI human cytomegalovirus AD169 infected in human U373-MG cells expressing UL112/113-EGFP reporter assessed as inhibition of EGFP expression after 48 hrs of infection by confocal fluorescence microscopy; type: functional, organism-based; settings: U-373MG ATCC; summary of the method: as §4
Human betaherpesvirus 5 [16] = assay: Antiviral activity against 0.1 MOI human cytomegalovirus AD169 infected in human HFF assessed as virus yield reduction by yield reduction assay; type: functional, organism-based; settings: Human betaherpesvirus 5, AD169
Human betaherpesvirus 5 [17] = assay: Antiviral activity against 0.01 MOI human cytomegalovirus AD169 infected in human HFF assessed as virus yield reduction by yield reduction assay; type: functional, organism-based; settings: Human betaherpesvirus 5, AD169
Human betaherpesvirus 5 [18] = assay: Antiviral activity against human cytomegalovirus AD169 in human HFF assessed as reduction of viral attachment to fibroblast at 4 degC; type: functional, organism-based
Summary of the method: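 Prechilled HFF monolayers received 100 PFU AD169 together with graded compound or heparin control for 2 or 4 h at 4°C. Cells were washed with cold PBS, overlaid with compound-free 0.6% methylcellulose medium and kept 10 days at 37°C. Plaques were stained with crystal violet and counted. Three experiments were run in duplicate; mean ± SD.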

Human betaherpesvirus 5 [19] = assay: Antiviral activity against human cytomegalovirus AD169 in human HFF assessed as reduction of viral entry into fibroblast after 2 hrs at 37 degC; settings: Human betaherpesvirus 5, AD169, 2 h
Human betaherpesvirus 5 [20] = assay: Antiviral activity against 1 MOI human cytomegalovirus AD169 infected in human HFF assessed as inhibition of viral replication up to 30 hrs post infection
Human betaherpesvirus 5 [21] = assay: Antiviral activity against 0.1 MOI human cytomegalovirus AD169 infected in human HFF assessed as inhibition of early phase UL54 mRNA expression after 16 hrs by RT-PCR analysis
Human betaherpesvirus 5 [22] = assay: Antiviral activity against 0.1 MOI human cytomegalovirus AD169 infected in human HFF assessed as inhibition of early phase UL84 mRNA expression after 16 hrs by RT-PCR analysis
Human betaherpesvirus 5 [23] = assay: Antiviral activity against 0.1 MOI human cytomegalovirus AD169 infected in human cells expressing UL54-EGFP reporter assessed as inhibition of IE2 transactivating activity after 48 hrs of infection by confocal fluorescence microscopy
Human betaherpesvirus 5 [24] = assay: Antiviral activity against 0.1 MOI human cytomegalovirus AD169 infected in human cells expressing UL112/113-EGFP reporter assessed as inhibition of IE2 transactivating activity after 48 hrs of infection by confocal fluorescence microscopy

**Q.** Which EC50 (Human betaherpesvirus 5 [1]) does the source give for `Nc1cc2c(=O)c(C(=O)O)cn(C3CC3)c2cc1N1CCN(c2ccccn2)CC1` here?
**A.** 0.9 µM

**Q.** And the “Selectivity Index” value [2]?
**A.** 479

**Q.** What about the IC50 [3] of the same compound?
**A.** > 100 µM

**Q.** What about the IC50 [4] of the same compound?
**A.** > 100 µM

**Q.** What about the EC50 (Human betaherpesvirus 5 [5]) of the same compound?
**A.** 8.6 µM

**Q.** And the EC90 (Human betaherpesvirus 5 [6])?
**A.** 51.9 µM

**Q.** What about the inhibition (Human betaherpesvirus 5 [7]) of the same compound?
**A.** inactive

**Q.** What about the inhibition (Human betaherpesvirus 5 [8]) of the same compound?
**A.** inactive

**Q.** And the inhibition (Human betaherpesvirus 5 [9])?
**A.** inactive

**Q.** And the inhibition (Human betaherpesvirus 5 [10])?
**A.** inactive

**Q.** What about the inhibition (Human betaherpesvirus 5 [11]) of the same compound?
**A.** Active

**Q.** And the inhibition (Human betaherpesvirus 5 [12])?
**A.** Active

**Q.** What about the inhibition (Human betaherpesvirus 5 [13]) of the same compound?
**A.** Active

**Q.** What about the inhibition (Human betaherpesvirus 5 [14]) of the same compound?
**A.** Active

**Q.** And the inhibition (Human betaherpesvirus 5 [15])?
**A.** Active

**Q.** What about the EC90 (Human betaherpesvirus 5 [16]) of the same compound?
**A.** 34.7 µM

**Q.** What about the EC90 (Human betaherpesvirus 5 [17]) of the same compound?
**A.** 8.5 µM

**Q.** What about the Activity (Human betaherpesvirus 5 [18]) of the same compound?
**A.** inactive

**Q.** And the EC50 (Human betaherpesvirus 5 [19])?
**A.** > 25 µM

**Q.** What about the Activity (Human betaherpesvirus 5 [20]) of the same compound?
**A.** Active

**Q.** What about the inhibition (Human betaherpesvirus 5 [21]) of the same compound?
**A.** Active

**Q.** What about the inhibition (Human betaherpesvirus 5 [22]) of the same compound?
**A.** Active

**Q.** What about the inhibition (Human betaherpesvirus 5 [23]) of the same compound?
**A.** Active

**Q.** What about the inhibition (Human betaherpesvirus 5 [24]) of the same compound?
**A.** Active

— ChEMBL document CHEMBL1255448, “The 6-aminoquinolone WC5 inhibits human cytomegalovirus replication at an early stage by interfering with the transactivating activity of viral immediate-early 2 protein” (Antimicrob Agents Chemother, 2010)
